Sampled rows, rich in hits. Any-hit rate of the full collection: about 3.5%.
MrgX1 agonist: agonists of human MrgX1 receptor, primary screen, HEK293 cells, Fluo-4 calcium flux. Mas-related G-protein coupled receptor member X1 (Homo sapiens), Q96LB2. Fluo-4 calcium fluorescence, agonist mode; active compounds read high. B-score at 10 µM. 0.44% of 310,000 active. AID 588627, 2011;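 active = calcium response B-score plate-corrected fluorescence ratio at least 3 library SD, with starting fluorescence B-score inside 5 SD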
Target sequence (Q96LB2 whole entry, looked up): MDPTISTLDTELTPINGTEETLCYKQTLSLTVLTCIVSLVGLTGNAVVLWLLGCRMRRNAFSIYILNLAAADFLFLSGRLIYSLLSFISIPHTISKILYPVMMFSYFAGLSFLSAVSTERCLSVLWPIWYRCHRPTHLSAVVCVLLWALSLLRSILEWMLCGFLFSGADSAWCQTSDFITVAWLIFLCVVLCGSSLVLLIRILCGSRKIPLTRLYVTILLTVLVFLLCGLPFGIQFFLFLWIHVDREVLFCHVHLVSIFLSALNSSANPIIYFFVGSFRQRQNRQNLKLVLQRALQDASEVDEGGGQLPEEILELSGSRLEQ
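Test system: HEK293 cells stably expressing human MrgX1 receptor; amount: 15,000 cells per well; doses: compound delivered in addition one of three; times: overnight plating before 1 h dye loading; detection: Fluo-4 NW calcium-flux fluorescence, kinetic read; read-out basis: B-scored fluorescence response ratio; controls: positive and negative controls per plate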
RGS4 block: RGS4 inhibitors, primary screen, cell-based, HEK293 M3R inducible RGS4, calcium flux; Fluo-4 calcium flux; active compounds read high; triggered by carbachol at its EC20; Regulator of G-protein signaling 4 (Homo sapiens), P49798; AID 463165, 2010; 0.45% of 310,000 active; B-score at 10 µM;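 active = B-score, a plate-corrected calcium signal, over three deviations above library mean, with baseline fluorescence within five deviations of library mean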;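 also: RGS4 expression induced by doxycycline in cells with stable M3 receptor; B-score is computed from the integrated fluorescence ratio over baseline after carbachol; higher B-score means a larger calcium signal and so more RGS4 inhibition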
Target sequence (P49798 whole entry, looked up): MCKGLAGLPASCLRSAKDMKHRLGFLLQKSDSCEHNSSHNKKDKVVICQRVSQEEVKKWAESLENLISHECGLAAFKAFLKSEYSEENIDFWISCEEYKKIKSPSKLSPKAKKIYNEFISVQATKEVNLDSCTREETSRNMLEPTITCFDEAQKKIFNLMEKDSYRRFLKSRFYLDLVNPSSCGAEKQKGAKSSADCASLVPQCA
RGS4 pot: RGS4 potentiators or activators, primary screen, cell-based, HEK293 M3R inducible RGS4, calcium flux; carbachol calcium flux Fluo4; active compounds read low; B-score at 10 µM; 0.92% of 310,000 active;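 active = B-score of the integrated calcium signal more than 4 SD below the library mean, with starting fluorescence not abnormally high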;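 also: negative B-score means reduced calcium response which marks RGS4 activation or potentiation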
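Material: Inducible-RGS4 HEK293 cells carrying M3 receptor; also added: carbachol at ECmax as muscarinic agonist stimulus; incubation: compound preincubation 20 min at room temperature before agonist; signal: Fluo4-AM (2 µM) calcium-flux fluorescence, kinetic read; measure: integrated calcium ratio converted to B score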
MrgX1 PAM: positive allosteric modulators of MrgX1, primary screen, HEK293 cells, Fluo-4 calcium flux; AID 588675, 2011; Mas-related G-protein coupled receptor member X1 (Homo sapiens), Q96LB2; FDSS; active compounds read high; 0.63% of 310,000 active; B-score at 10 µM;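 active = plate-corrected calcium response at least 3 library SD above typical, normal starting fluorescence, not activating the receptor alone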;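 also: compound read alongside a low EC10 to EC30 dose of BAM8-22 agonist; peak minus trough fluorescence over baseline measured at the second addition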
MrgX1 antag: antagonists of human MrgX1 receptor, primary screen, HEK293 cells, Fluo-4 calcium flux | 1.3% of 310,000 active | B-score at 10 µM | BAM8-22 antagonism; active compounds read low | Mas-related G-protein coupled receptor member X1 (Homo sapiens), Q96LB2;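 active = calcium-response B-score plate-corrected more than 3 library SD below zero, starting fluorescence within 5 deviations, no agonist response on first addition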;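 also: peak minus trough fluorescence over baseline after final BAM8-22 challenge near maximal dose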
MrgX1 antag conf: MrgX1 receptor antagonists, duplicate retest, confirmation, HEK293 cells, Fluo-4 calcium flux; BAM8-22 calcium flux; active compounds read low; 19% of 2,300 active; shares compounds with MrgX1 antag; AID 602420, 2012; remaining BAM8-22 calcium response % of control (active compounds read low), % at 10 µM;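 active = remaining agonist calcium response no higher than 100% minus 3 SD of agonist-only control wells, with starting fluorescence near control levels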;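 also: agonist BAM8-22 given at a near maximal EC90 to ECmax level; peak minus minimum fluorescence divided by baseline after agonist addition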
HEK293 Ca flux: nonspecific calcium signal in parental HEK293, confirmation, counter-screen for MrgX1 antagonist project, parental HEK293 cells, Fluo-4 calcium flux; shares compounds with MrgX1 antag; Fluo-4 calcium fluorescence, FDSS; fluorescence ratio F(max-min)/F0 at 10 µM; 2% of 4,000 active;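 active = duplicate-averaged calcium fluorescence ratio at least three times the standard deviation of buffer wells, a nonspecific response in parental cells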
HEK293 Ca counter: calcium response in parental HEK293 cells, primary screen, counter-screen for MrgX1 allosteric activator project, cell-based, Fluo-4 calcium flux, duplicate | Fluo-4 fluorescence ratio; active compounds read high | 0.4% of 4,000 active | AID 624114, 2012 | fluorescence ratio F(max-min)/F0 at 10 µM | shares compounds with MrgX1 antag;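 active = calcium fluorescence ratio, averaged over duplicates, at least 3 SD of the buffer-well ratio, meaning a nonspecific response in receptor-free cells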;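 also: untransfected parental HEK293 lacking MrgX1 used as counterscreen for MrgX1 allosteric activators; fluorescence change taken during the second addition on a kinetic imager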
HEK293 Ca cntr2: calcium response in parental HEK293 cells, primary screen, counter-screen for MrgX1 agonist project, cell-based, Fluo-4 calcium flux, duplicate, agonist mode | shares compounds with MrgX1 antag | Fluo-4 calcium fluorescence (FDSS); active compounds read high | fluorescence ratio F(max-min)/F0 at 10 µM | 8.7% of 4,000 active;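 active = calcium fluorescence ratio at least three times the spread of buffer wells, meaning a non-specific response in parental cells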
* = called active by the depositor; i = inactive; / = not tested or not shown.

SMILES | MrgX1 agonist | RGS4 block | RGS4 pot | MrgX1 PAM | MrgX1 antag | MrgX1 antag conf | HEK293 Ca flux | HEK293 Ca counter | HEK293 Ca cntr2
Cc1ccc(OCc2cc(C(=O)N(C)CCc3ccccn3)no2)cn1 | i | i | i | i | i | / | / | / | /
O=C(O)c1ccccc1CSc1ncn[nH]1 | i | i | i | i | -8.3* | i | i | i | i
Cc1ccc(NC(=O)c2ccccc2)cc1 | i | i | i | i | -4.7* | i | i | i | i
O=C(NCC1CCN(Cc2cccc(Cl)c2)CC1)Nc1ccccc1Cl | i | i | i | i | -5.7* | i | i | i | i
COc1ccccc1N1CCN(C(=O)C(F)F)CC1 | i | i | i | i | -6.8* | i | i | i | i
COc1ccc(-n2c(SCC(=O)Nc3cc(C)on3)nc3c(c2=O)SCC3)cc1 | i | i | i | i | -4.6* | i | i | i | i
CC1=C(C(N)=O)C(c2cccc(O)c2)n2nc(CCCO)nc2N1 (stereo not given) | i | i | i | i | -4.7* | i | i | i | i
C[C@]12CCC[C@H](O1)c1c(cc3c(c1O)C(=O)c1c(O)cc(O)cc1C3=O)O2 | i | i | i | i | -7.6* | i | 0.64* | i | i
CCOc1cccc(CNCCO)c1OCc1ccc(Cl)cc1Cl | i | i | i | i | i | / | / | / | /
c1ccc(CNc2nc3ccccc3n2CCN2CCOCC2)nc1 | i | i | i | i | -4.7* | i | i | i | i
CCN=C1SC(C(=O)Nc2cccc(Cl)c2)CC(=O)N1CC (stereo not given) | i | i | i | i | i | / | / | / | /
O=C(Cc1ccc2c(c1)OCCO2)c1c(O)cc(O)cc1O | i | i | i | i | -5.2* | 71%* | i | i | i
COc1ccccc1NC(=O)N1CCC(NC(=O)C2CCCCC2)CC1 | i | i | i | i | -8.2* | i | i | i | i
Cc1ccccc1NC(=O)C(C)OC(=O)c1ccccc1C(=O)N(C)c1ccccc1 (stereo not given) | i | i | i | i | -5.7* | i | i | i | i
CC(=O)NCCC(=O)Nc1cc(S(=O)(=O)N2CCCCC2)ccc1Oc1ccccc1 | i | i | i | i | i | / | / | / | /
CCN(CC(=O)Nc1ccc2c(c1)OCCO2)C(=O)C1CC(=O)N(c2ccc(OC)cc2OC)C1 (stereo not given) | i | i | i | i | i | / | / | / | /
Cc1occc1C(=O)N/N=C/c1cccs1 | i | i | i | i | -10* | 83%* | i | i | i
O=C1S/C(=C\c2ccc(N3CCOCC3)o2)C(=O)N1Cc1ccc(F)cc1 | i | / | / | i | i | / | / | / | /
CCOc1ccc(N(CC(=O)N2CCOCC2)S(=O)(=O)c2ccc(F)cc2)cc1 | i | i | i | i | i | / | / | / | /
O=C(COC(=O)Cc1ccccc1F)Nc1cccc(F)c1 | i | i | i | i | i | / | / | / | /
O=C(CSc1nc2ccccc2s1)N1c2ccccc2Sc2ccc(Cl)cc21 | i | i | i | i | i | / | / | / | /
CC(=O)Nc1ccc(NC(=O)COC(=O)Cc2c[nH]c3ccccc23)cc1 | i | i | i | i | -6* | i | i | i | i
O=[N+]([O-])c1ccc(-c2nc3ccc([N+](=O)[O-])cc3[nH]2)cc1 | i | i | i | i | -10* | i | i | i | i
c1ccc2[nH]c(CN3CCN(c4ncnc5c4oc4ccccc45)CC3)nc2c1 | i | / | / | i | -6.4* | i | i | i | i
CCn1cc(CN2CCc3c([nH]c4ccccc34)C2c2cccc(OC)c2OC)c(C)n1 (stereo not given) | i | i | i | i | -5.4* | i | i | i | i
SMILES | MrgX1 agonist | RGS4 block | RGS4 pot | MrgX1 PAM | MrgX1 antag | MrgX1 antag conf | HEK293 Ca flux | HEK293 Ca counter | HEK293 Ca cntr2
COc1cccc(C2=CC(c3cccs3)n3nnnc3N2)c1 (stereo not given) | i | i | i | i | -5.5* | 84%* | i | i | i
COC(=O)c1ccccc1NC(=O)CC(=O)Nc1ccccc1C(=O)OC | i | i | i | i | i | / | / | / | /
Cc1ccc(-c2noc(C3CCN(C(=O)Nc4ccc(C#N)cc4)CC3)n2)o1 | i | i | i | i | -4.6* | 76%* | i | i | i
Cc1ccc(NC(=O)C2CCN(S(=O)(=O)c3ccc4c(c3)OCCCO4)CC2)nc1 | i | i | i | i | i | / | / | / | /
CCC(C)/C(C)=N/NC(=O)CSc1nc2ccccc2[nH]1 (stereo not given) | i | i | i | i | i | / | / | / | /
O=C(Oc1ccc(-c2nnco2)cc1)N1CCOCC1 | i | i | i | i | -5* | i | i | i | i
Cc1onc(-c2c(Cl)cccc2Cl)c1C(=O)N1C=CC(C(F)(F)F)=NCC1 | i | i | i | i | -9.2* | i | i | i | i
CSCCC(=O)NC1CCCN(CCc2ccccc2)C1 (stereo not given) | i | i | i | i | i | / | / | / | /
CCCN(CC(=O)Nc1ccccc1C)C(=O)C1CC(=O)N(Cc2ccccc2)C1 (stereo not given) | i | i | i | i | i | / | / | / | /
O=c1[nH]c2cccc(F)c2n2cccc12 | i | i | i | i | i | / | / | / | /
CCOC(=O)c1ccc2c(c1)nc(COc1ccc3ccccc3c1)n2CC | i | i | -7.3* | i | -5.2* | i | i | i | i
C=CCn1c(SCC(=O)Nc2ccc(OC)cc2)nnc1-c1cnccn1 | i | i | i | i | i | / | / | / | /
